Activity calls are given as the source filed them. No cut-off for these calls is given here.

Assay [1] has as its target T1, Matrix metalloproteinase-16 (Homo sapiens, UniProt P51512). The experiment in a line: Inhibitory activity against MMP16.
Assay [2] concerns the target Macrophage metalloelastase (Homo sapiens, UniProt P39900). Description: Inhibitory activity against MMP12.
The target in assay [3] is T2, Matrilysin (Homo sapiens) (UniProt P09237).
T2 sequence (whole entry): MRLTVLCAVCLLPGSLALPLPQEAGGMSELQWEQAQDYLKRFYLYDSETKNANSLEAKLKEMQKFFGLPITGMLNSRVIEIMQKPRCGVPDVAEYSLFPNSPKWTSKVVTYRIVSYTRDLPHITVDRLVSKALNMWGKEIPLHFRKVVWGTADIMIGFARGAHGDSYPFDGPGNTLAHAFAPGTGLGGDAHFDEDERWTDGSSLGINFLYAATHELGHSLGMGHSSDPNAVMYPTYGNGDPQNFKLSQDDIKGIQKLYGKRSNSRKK
Description: Inhibitory activity against MMP7 upto 50 uM.

Assay [4] has as its target T3, Matrix metalloproteinase-14 (Homo sapiens, UniProt P50281). The experiment in a line: Inhibitory activity against MMP14.
Assay [5] concerns the target T4, Matrix metalloproteinase-15 (Homo sapiens, UniProt P51511). Description: Inhibitory activity against MMP15.
Target sequence in this assay (P51511 whole entry): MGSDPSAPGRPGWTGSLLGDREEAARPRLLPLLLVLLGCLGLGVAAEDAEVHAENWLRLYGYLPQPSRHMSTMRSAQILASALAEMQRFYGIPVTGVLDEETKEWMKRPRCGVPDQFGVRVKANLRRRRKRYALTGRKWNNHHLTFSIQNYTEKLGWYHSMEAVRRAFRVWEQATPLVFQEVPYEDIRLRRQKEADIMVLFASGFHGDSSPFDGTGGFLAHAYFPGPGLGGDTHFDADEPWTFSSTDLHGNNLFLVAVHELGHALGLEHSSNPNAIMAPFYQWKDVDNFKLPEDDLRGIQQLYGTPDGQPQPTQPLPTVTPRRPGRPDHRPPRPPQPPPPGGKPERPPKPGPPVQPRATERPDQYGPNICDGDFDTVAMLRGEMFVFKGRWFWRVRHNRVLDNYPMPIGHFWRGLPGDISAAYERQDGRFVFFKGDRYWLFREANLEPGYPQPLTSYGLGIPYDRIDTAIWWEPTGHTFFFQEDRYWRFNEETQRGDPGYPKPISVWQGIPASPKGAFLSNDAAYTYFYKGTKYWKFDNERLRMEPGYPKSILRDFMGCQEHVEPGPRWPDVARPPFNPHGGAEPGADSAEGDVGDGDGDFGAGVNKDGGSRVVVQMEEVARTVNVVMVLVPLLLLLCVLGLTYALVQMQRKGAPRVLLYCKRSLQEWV
The target of assay [6] is T5, Matrix metalloproteinase-26 (Homo sapiens, UniProt Q9NRE1).
T5 sequence (Q9NRE1 whole entry): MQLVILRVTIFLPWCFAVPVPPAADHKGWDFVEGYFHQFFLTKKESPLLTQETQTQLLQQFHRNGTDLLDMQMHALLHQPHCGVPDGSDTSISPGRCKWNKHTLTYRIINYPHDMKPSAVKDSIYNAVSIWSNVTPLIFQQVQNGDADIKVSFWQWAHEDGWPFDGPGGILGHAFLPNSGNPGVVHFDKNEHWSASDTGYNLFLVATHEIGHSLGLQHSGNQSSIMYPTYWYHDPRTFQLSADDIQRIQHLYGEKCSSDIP
Description: Inhibitory activity against MMP26.

For assay [7], the target named is T6, Interstitial collagenase (Homo sapiens) (UniProt P03956).
T6 sequence (whole entry): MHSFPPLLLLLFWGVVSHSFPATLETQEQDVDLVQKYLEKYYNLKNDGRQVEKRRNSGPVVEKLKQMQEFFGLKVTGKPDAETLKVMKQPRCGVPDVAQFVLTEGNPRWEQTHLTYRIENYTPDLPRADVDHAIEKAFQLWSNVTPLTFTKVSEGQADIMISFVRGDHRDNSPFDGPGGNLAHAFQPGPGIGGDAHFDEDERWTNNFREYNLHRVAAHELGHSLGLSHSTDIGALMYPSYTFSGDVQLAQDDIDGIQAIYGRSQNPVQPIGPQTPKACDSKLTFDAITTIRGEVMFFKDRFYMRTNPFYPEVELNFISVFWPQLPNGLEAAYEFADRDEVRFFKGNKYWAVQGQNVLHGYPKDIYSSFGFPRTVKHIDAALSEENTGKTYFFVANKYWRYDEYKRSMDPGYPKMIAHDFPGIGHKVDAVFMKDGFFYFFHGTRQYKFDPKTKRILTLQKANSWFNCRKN
The experiment in a line: Inhibitory activity against MMP1 upto 50uM.

In assay [8] the target is 72 kDa type IV collagenase (Homo sapiens, UniProt P08253). The experiment in a line: Inhibitory activity against MMP2.
Sequence of 72 kDa type IV collagenase (P08253 whole entry): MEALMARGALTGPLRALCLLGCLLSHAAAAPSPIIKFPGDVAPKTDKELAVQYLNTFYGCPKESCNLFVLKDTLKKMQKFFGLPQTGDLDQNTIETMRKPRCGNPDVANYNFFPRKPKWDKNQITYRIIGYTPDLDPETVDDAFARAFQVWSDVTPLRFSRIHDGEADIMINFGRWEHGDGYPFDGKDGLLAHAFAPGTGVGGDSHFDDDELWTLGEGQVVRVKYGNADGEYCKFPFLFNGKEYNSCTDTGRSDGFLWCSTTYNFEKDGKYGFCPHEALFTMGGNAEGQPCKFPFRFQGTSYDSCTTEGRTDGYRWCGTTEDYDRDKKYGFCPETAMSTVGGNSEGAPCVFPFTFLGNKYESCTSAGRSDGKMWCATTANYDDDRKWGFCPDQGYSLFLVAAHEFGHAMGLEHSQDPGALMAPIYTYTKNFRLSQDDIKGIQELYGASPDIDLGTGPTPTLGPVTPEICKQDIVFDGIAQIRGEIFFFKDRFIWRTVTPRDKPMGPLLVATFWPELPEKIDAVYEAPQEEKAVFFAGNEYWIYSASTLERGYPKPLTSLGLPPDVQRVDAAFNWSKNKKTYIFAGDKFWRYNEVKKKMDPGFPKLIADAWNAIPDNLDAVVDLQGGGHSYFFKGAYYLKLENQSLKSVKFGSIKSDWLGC
Assay [9] concerns the target T7, Matrix metalloproteinase-9 (Homo sapiens, UniProt P14780). The experiment in a line: Inhibitory activity against MMP9.
In assay [10] the target is T8, Matrix metalloproteinase-26 (Homo sapiens) (UniProt Q9NRE1).
T8 sequence (whole entry): T5 sequence (Q9NRE1 whole entry)
The experiment in a line: Inhibitory activity against MMP26 upto 50uM.

The target in assay [11] is T4, Matrix metalloproteinase-15. Description: Inhibitory activity against MMP15 upto 50uM.
Target sequence in this assay (P51511 132-669 limits assumed): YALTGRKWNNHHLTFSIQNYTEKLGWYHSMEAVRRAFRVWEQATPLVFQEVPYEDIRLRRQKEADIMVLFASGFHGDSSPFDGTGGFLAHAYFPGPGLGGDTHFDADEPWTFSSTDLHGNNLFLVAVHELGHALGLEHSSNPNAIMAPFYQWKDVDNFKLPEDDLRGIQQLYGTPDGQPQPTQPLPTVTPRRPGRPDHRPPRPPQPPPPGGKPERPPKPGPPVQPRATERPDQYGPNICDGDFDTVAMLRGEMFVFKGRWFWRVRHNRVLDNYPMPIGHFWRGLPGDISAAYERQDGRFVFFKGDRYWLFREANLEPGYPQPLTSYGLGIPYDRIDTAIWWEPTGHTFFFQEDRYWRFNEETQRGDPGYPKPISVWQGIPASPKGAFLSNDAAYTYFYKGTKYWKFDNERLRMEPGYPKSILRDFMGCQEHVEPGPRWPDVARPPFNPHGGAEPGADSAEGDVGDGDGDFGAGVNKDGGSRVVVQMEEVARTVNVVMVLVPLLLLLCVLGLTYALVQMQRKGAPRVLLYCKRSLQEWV
Assay [12] concerns the target T3, Matrix metalloproteinase-14. Description: Inhibitory activity against MMP14 upto 50uM.
The target of assay [13] is T1, Matrix metalloproteinase-16. Description: Inhibitory activity against MMP16 upto 50uM.
Assay [14] has as its target T7, Matrix metalloproteinase-9. Description: Inhibitory activity against MMP9 upto 50uM.
For assay [15], the target named is T2, Matrilysin (Homo sapiens). The experiment in a line: Inhibitory activity against MMP7 upto 50uM.
The next assay relates to Syrian golden hamster. Description: Increase in lung weight, lung volumes, relative lung volumes and right ventricular hypertropy in PPE-treated Syrian hamster at 5 mg/kg. The format is functional, organism-based. On the set-up: dose 5 mg/kg. Conditions: Mesocricetus auratus, Heart right ventricle. The method in brief: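 Male golden Syrian hamsters with PPE-induced emphysema, compared with saline-treated controls, PPE-only animals and compound/saline-treated animals. Read-outs were wet weight of the left lung, lung volume, relative lung volume and right ventricular hypertrophy.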

T1 sequence (P51512 whole entry): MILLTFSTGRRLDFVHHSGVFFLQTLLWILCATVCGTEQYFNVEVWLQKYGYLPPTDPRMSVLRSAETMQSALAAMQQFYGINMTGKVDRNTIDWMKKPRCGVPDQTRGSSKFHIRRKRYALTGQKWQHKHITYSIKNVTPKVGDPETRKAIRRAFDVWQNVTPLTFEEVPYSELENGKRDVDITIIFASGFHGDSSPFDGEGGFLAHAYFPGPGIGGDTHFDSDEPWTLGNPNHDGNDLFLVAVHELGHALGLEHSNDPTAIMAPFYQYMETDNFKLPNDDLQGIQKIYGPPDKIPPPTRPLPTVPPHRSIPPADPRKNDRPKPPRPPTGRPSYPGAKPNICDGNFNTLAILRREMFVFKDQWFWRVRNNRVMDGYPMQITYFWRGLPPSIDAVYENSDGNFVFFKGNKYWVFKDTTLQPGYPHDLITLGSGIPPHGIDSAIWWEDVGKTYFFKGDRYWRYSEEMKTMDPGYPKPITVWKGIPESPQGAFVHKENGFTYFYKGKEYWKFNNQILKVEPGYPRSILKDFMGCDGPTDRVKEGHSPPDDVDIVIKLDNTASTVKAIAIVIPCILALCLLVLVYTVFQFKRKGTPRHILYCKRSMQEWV
T7 sequence (P14780 whole entry): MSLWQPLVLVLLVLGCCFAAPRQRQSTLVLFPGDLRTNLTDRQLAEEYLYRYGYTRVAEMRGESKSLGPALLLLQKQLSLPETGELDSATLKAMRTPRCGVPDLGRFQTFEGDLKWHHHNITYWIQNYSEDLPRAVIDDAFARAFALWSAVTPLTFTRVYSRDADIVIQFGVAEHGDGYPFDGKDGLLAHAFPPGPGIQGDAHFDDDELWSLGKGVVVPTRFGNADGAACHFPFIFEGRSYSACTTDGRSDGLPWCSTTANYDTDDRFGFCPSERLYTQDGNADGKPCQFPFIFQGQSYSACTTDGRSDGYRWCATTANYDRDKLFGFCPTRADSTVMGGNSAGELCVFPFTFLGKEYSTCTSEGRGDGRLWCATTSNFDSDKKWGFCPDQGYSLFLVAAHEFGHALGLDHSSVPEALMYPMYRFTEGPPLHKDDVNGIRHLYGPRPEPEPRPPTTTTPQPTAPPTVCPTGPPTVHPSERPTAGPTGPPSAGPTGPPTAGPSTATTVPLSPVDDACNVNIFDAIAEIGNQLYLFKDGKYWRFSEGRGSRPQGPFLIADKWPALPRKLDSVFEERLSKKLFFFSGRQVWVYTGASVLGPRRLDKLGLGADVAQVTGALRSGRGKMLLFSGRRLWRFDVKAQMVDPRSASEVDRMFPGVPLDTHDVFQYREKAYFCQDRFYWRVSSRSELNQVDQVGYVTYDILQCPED
Sequence of Macrophage metalloelastase (P39900 whole entry): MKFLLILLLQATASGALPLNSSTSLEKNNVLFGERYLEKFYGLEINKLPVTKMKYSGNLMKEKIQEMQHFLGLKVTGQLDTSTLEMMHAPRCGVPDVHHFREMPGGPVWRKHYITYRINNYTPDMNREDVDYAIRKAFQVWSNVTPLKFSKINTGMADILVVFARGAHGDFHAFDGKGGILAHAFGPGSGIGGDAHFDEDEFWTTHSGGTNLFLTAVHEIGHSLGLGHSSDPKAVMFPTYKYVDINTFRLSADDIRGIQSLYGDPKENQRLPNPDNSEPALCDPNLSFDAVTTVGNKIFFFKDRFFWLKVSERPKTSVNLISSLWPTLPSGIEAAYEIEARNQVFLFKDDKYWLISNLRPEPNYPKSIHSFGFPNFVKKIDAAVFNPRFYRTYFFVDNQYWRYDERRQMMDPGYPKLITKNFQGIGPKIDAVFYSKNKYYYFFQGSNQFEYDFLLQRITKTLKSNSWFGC

What is called IC50 is the point on the concentration scale where inhibition reaches its midpoint. Low readings indicate greater potency, high ones weaker potency. Turning to `CCC(CC(=O)O)C(=O)c1ccc(C#Cc2ccccc2)cc1` (stereo unspecified), the IC50 in [1] was 32 µM; in assay [2] it was 0.48 µM; in [4], 30.6 µM; in assay [5], 13.9 µM; in [6], 18.1 µM; in [8], 0.44 µM. In [9], this compound displayed an IC50 of 3.6 µM. Besides, the result in assay [3] and in [7] was inactive.
For `O=C(O)CC(CC1CCCC1)C(=O)c1ccc(C#Cc2ccccc2)cc1` (stereo unspecified), the IC50 was determined as 0.32 µM in assay [2], 1.12 µM in assay [8] and 3.39 µM in assay [9].
For `CCCCCCCCC#Cc1ccc(C(=O)CCC(=O)O)cc1`, the IC50 in [2] came out at 12.5 µM; in assay [8], 3.07 µM. In addition, the result in assay [3], in [10], in assay [11], in assay [12], in assay [13] and in assay [14] was inactive. The outcome in [7] was inactive.
For the compound `CCCCCCC(CC(=O)O)C(=O)c1ccc(C#Cc2ccc(Cl)cc2)cc1` (stereo unspecified), the concentration for half-maximal inhibition (IC50) turned out to be 0.2 µM in assay [2], 0.55 µM in [8] and 1.51 µM in [9]. For the same compound, the outcome in [15], in [3], in [10], in [11], in [13] and in [7] was inactive. The outcome with Syrian golden hamster was Active.
As to `O=C(O)CCC(=O)c1ccc(C#CCOCc2ccccc2)cc1`, the results for the IC50 in [2] and in [8] were 25.7 µM and 23.1 µM, respectively. In addition, the result in assay [3], in assay [11], in assay [12], in assay [13], in assay [14] and in assay [7] was inactive.
In the case of `O=C(O)CCC(=O)c1ccc(C#CCO)cc1`, the results for the IC50 in assay [2] and in [8] were 24.7 µM and 15.4 µM, respectively. Further, the result in assay [3], in [10], in assay [11], in [12], in assay [13] and in assay [14] was inactive. In [7], the result was inactive.
For `CCCCCCC(CC(=O)O)C(=O)c1ccc(C#Cc2ccccc2)cc1` (stereo unspecified), the IC50 in assay [2] is 0.45 µM; in assay [8], 1.66 µM; in [9], 5.41 µM.
On to `CCC(CC(=O)O)C(=O)c1ccc(C#CCOCc2ccccc2)cc1` (stereo unspecified), for which the IC50 in assay [2] came to 7.56 µM; in [8], 5.74 µM. Besides, the outcome in assay [3], in assay [10], in assay [11], in [12], in assay [13] and in assay [14] was inactive. Further, the outcome in [7] was inactive.
For the compound `O=C(O)CC(Cc1ccc(F)cc1)C(=O)c1ccc(C#Cc2ccccc2)cc1` (stereo unspecified), the IC50 turned out to be 1.14 µM in assay [2], 3.43 µM in [8] and 10 µM in [9].
In the case of `O=C(O)CC(Cc1ccccc1)C(=O)c1ccc(C#Cc2ccccc2)cc1` (stereo unspecified), the IC50 in assay [2] was 0.6 µM; in assay [8], 2.11 µM; in assay [9], 9.29 µM.

The values above are taken from ChEMBL document CHEMBL1148611, “Selective inhibition of matrix metalloproteinase isozymes and in vivo protection against emphysema by substituted gamma-keto carboxylic acids” (J Med Chem, 2006).
